Assay results reported in article PMC4874899 (Cell chemical biology, 2016).

Key:
cells [1] = test: Cytosolic penetration / endosomal escape by fluorescence microscopy; assay type: cell-based; conditions: retro-2 20 µM, 30 min prior to dfTAT (3 µM, 1 h)
Outline: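 Cells at 80–90% confluency (48 h) pretreated 30 min with 20 µM retro-2, then 3 µM dfTAT for 1 h at 37 °C in serum-free L-15. Washed with heparin-containing L-15 (1 mg/mL); SYTOX (5 µM) stained cells excluded. Imaged at 37 °C; % nucleoli-positive cells of bright-field total, >500 cells per experiment, triplicates; t-test.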

[2] = system: mEmerald-TGOLN2 transport; test: Retrograde transport of the TGN marker mEmerald-TGOLN2; assay type: cell-based; conditions: retro-2 20 µM
cells [3] = conditions: ref Gao et al., 2009; Gillmeister et al., 2011; Lee et al., 2010; cited from earlier work
[4] = system: L.E. LUVs (77:19:4 BMP:PC:PE); conditions: monomeric TAT; ref Yang et al., 2010; cited from earlier work

In the case of `Cc1ccc(C=Nc2ccccc2C(=O)Nc2ccccc2)s1` [retro-2], the “effect on dfTAT-mediated endosomal escape” value (cells [1]) is reported as “had no effect on dfTAT-mediated escape” and the “inhibition of transport of TGN marker mEmerald-TGOLN2” value [2] is reported as “capable of inhibiting the transport”.

In the case of RKKRRQRRR [TAT], the “escape from the endocytic pathway” value (cells [3]) is given as “only at a very low efficiency” and the “effect on BMP-containing liposomes” value [4] is given as “leaky fusion”.
